We go through one compound from ChEMBL document CHEMBL1130160 (J Med Chem, 1997).

Each structure is given as a SMILES string. A value given as a limit tells only on which side of the number the result lay.

Assay [1] deals with Rattus norvegicus. Put plainly: Percent protection of bone mineral density in the distal femur of 75-days old OVX rat at a dose of 0.01 mg/kg/day. Format: functional. The essentials:
(§1)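 OVX Sprague–Dawley rats (6-month old, or 75-day old in one case) were dosed orally each day for 35 days, starting 4 days after ovariectomy. Digitized X-rays of the right distal femoral metaphysis gave BMD. % protection = (test − OVX)/(sham − OVX) × 100, reported ±SE.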

In another assay the target is Estrogen receptor (Homo sapiens, UniProt Q92731+P03372). The settings on record: mcf7.
Assay [2] has as its system Rattus norvegicus. Put plainly: Percent decrease in serum cholesterol relative to OVX control at 10 mg/kg in rat was determined (in vivo). Type of assay: functional. The essentials:
(§2)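 OVX Sprague–Dawley rats (75 days old), 5–6 per group, dosed once daily by oral gavage for 4 consecutive days, starting 14 days after ovariectomy. Vehicle was 20% β-hydroxycyclodextrin at 1 mL/kg, or 1.5% carboxymethylcellulose in some cases. Rats were fasted after the last dose and bled by cardiac puncture next morning.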

Assay [3] concerns Rattus norvegicus. Put plainly: Dose required to reduce serum cholesterol by 50% relative to OVX controls was determined (in vivo). Type of assay: functional. The essentials: as §2
Assay [4] concerns Rattus norvegicus. Put plainly: Percent protection of bone mineral density in the distal femur of OVX rat at a dose of 1 mg/kg/day. Format: functional. The essentials:
as §1

For assay [5], the system named is Rattus norvegicus. Put plainly: Percent protection of bone mineral density in the distal femur of 75-days old OVX rat at a dose of 0.1 mg/kg/day. Type of assay: functional. In outline:
as §1

Assay [6] concerns Rattus norvegicus. Put plainly: Percent decrease in serum cholesterol relative to OVX control at 0.1 mg/kg in rat was determined (in vivo). Format: functional. The essentials:
as §2

Assay [7] has as its system Rattus norvegicus. Put plainly: Minimum effective dose at which significant increase in uterine eosinophil peroxidase (EPO) activity in rat was determined (in vivo). Type of assay: functional. Particulars: read-out: MED.
Assay [8] has as its system Rattus norvegicus. Put plainly: Minimum effective dose at which significant increase in uterine weight/body weight in rat was determined (in vivo); expressed as % increase relative to ovariectomized (OVX) controls. Format: functional. In outline: (§3)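 In 75-day OVX Sprague–Dawley rats dosed orally for 4 days, beginning 2 weeks post-ovariectomy with 5–6 rats per group, whole uteri were weighed the morning after fasting. MED is the lowest dose giving a significant (p≤0.05) rise in uterine weight/body weight, expressed as % increase over OVX controls ±SE.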

In assay [9] the test system is Rattus norvegicus. Put plainly: Percent decrease in serum cholesterol relative to OVX control at 1 mg/kg in rat. Format: functional. The essentials:
as §2

In assay [10] the test system is Rattus norvegicus. Put plainly: Minimum effective dose at which significant increase in uterine weight/body weight in rat was determined (in vivo). Format: functional. The settings on record: read-out: MED. The essentials: as §3
The test system of assay [11] is Rattus norvegicus. Put plainly: Percent protection of bone mineral density in the distal femur of 75-days old OVX rat at a dose of 10 mg/kg/day. Type of assay: functional. The essentials: as §1

Turning to `Cl.O=C(c1ccc(OCCN2CCCCC2)cc1)c1c(-c2ccc(O)cc2)sc2ccccc12`, the Protection in the assay with Rattus norvegicus [1] is given as -1.3%; in the assay on Rattus norvegicus [4], 41.8%; in the assay with Rattus norvegicus [5], -4%; in the assay on Rattus norvegicus [11], 26.7%. For the same compound, the 50% inhibitory concentration (IC50) (as a rule, the midpoint of a concentration-inhibition curve) against Estrogen receptor stood at 0.035 µM. Also, the results for the Decrease in the assay on Rattus norvegicus [2], with Rattus norvegicus [6] and in the assay with Rattus norvegicus [9] were 67.4%, 70.7% and 69.9%, respectively. The ED50 (usually the midpoint of the dose-response relation) in the assay with Rattus norvegicus [3] was less than 0.1 mg/kg. For the same compound, the minimal effective dose was more than 10 mg/kg with Rattus norvegicus [7] and 0.1 mg/kg with Rattus norvegicus [10]. In the assay with Rattus norvegicus [8], the Increase is reported as 39.2%.
